From publication PMC12410913 (Small (Weinheim an Der Bergstrasse, Germany), 2025)
“Also recorded” adds a separate entry of the source.

Columns and labels:
E. coli ATCC 25 922 = assay: Field-emission SEM of nanonet morphology; type: cell-based; settings: 40 µM peptide (100 µM E-E13 ASYM), 2 h, MHB, 37 °C
Summary of the method: (§1)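 Mid‑log bacteria were diluted in MHB to OD600 0.07, then given test peptide and shaken at 120 rpm. They were pelleted at 6000 g for 6 min, PBS‑washed three times, and fixed overnight at 4 °C in 2.5% glutaraldehyde. Cells were adhered to poly‑L‑lysine coverslips, post‑fixed with 1% OsO4 for 30 min, ethanol‑dehydrated and gold‑coated. Imaging was at 15 000×, with ≥3 fields per sample. Coverage and extensiveness were scored high/moderate/low.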

S. aureus ATCC 29 737 = assay: Field-emission SEM of nanonet morphology; type: cell-based; settings: 40 µM peptide (100 µM E-E13 ASYM), 2 h, MHB, 37 °C
Summary of the method: as §1

BODIPY-Cadaverine = type: binding, E. coli O111:B4 (LPS), S. aureus (LTA); settings: LPS/LTA-BC complexes in 1× PBS pH 7.4, 37 °C, 30 minutes
Summary of the method: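 LPS (E. coli O111:B4) or LTA (S. aureus) at 50 µg mL−1 was premixed with 5 µM BODIPY‑cadaverine in 1× PBS pH 7.4 for 30 min at room temperature in the dark. The premix was added 1:1 to two‑fold serial peptide dilutions in PBS, with polymyxin B as control, and shaken at 120 rpm. Fluorescence was read at ex 580/em 620 nm. Occupancy factor and % BC displaced came from sample fluorescence scaled between highest and lowest signals.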

[1] = K114 fluorescence fibrillation assay with LPS or LTA; type: physicochemical, E. coli O111:B4 (LPS), S. aureus (LTA); settings: 20 µM peptide, 37 °C
Summary of the method: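 A 10 mM DMSO stock of K114 was diluted to 250 µM in water and mixed at once with test peptide plus LPS (E. coli O111:B4) or LTA (S. aureus), with shaking at 120 rpm. K114 fluorescence (ex 360/em 550 nm) was read at 0.5, 1 and 2 h. Results were given as % increase in signal, with a non‑fibrillating control peptide as baseline. Three repeats, mean ± SE.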

[2] = K114 fluorescence fibrillation assay in PBS alone; type: physicochemical; settings: 20 µM peptide, 1× PBS pH 7.4, 37 °C, 30 minutes
Summary of the method: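 K114 was dissolved in DMSO at 10 mM and diluted to 250 µM in water. It was mixed at once with test peptide in 1× PBS pH 7.4 without LPS or LTA and shaken at 120 rpm. Fluorescence was read at ex 360/em 550 nm at 0.5, 1.0 and 2.0 h. Fibrillation was judged by signal above a non‑fibrillating control peptide.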

Fibrillation (K114 fluorescence signal) in response to LPS ([1]; 5 µg mL−1 LPS)	Fibrillation (K114 fluorescence signal) upon LTA binding ([1]; 5 µg mL−1 LTA)	Sequence	Nanonet morphology (surface coverage, extensiveness) on E. coli (E. coli ATCC 25 922)	Nanonet morphology (surface coverage, extensiveness) on S. aureus (S. aureus ATCC 29 737)	Binding to bacterial PAMPs (BC displaced from LPS or LTA) (BODIPY-Cadaverine)	Fibrillation (K114 fluorescence) in PBS alone [2]
–	–	EVRIKLTAKIEVR [E‐E13 ^ASYM]	minimal membrane contact and low surface coverage	minimal membrane contact and low surface coverage	significantly reduced binding to bacterial PAMPs	–
–	–	KFRFKLTAKFRFK [diF‐F13]	tighter interweaving of nanofibers on the surface of E. coli	formed nanonets similar to F‐F15 and BTT1‐3A	–	–
lower fibrillation in response to LPS	higher in fibrillation upon LTA binding	KFRVKLTAKVRFK [F‐F13]	loosely trap E. coli with moderate surface coverage	slightly increased surface coverage on S. aureus but with less extensive nanonets	–	–
–	–	KLKLKLTAKLKLK [btt1‐3A13]	less extensive nanonets with low surface coverage	random aggregated structures	–	–
–	–	LKFRFKLTAKFRFKL [diF‐F15]	–	–	–	spontaneously fibrillated in PBS; also recorded: significantly increased the K114 fluorescence signal, even in PBS alone
–	–	LKFRVKLTAKVRFKL [F‐F15]	extensive nanonets with moderate surface coverage	extensive nanonets with moderate surface coverage	–	–
